Results published in the M2OR odorant receptor database.

Experiments:
Conditions in all cases: stereoisomer not certain
[1] = tested on: O10G7 I28V
Summary of the method: (§1)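 Assay methods differ from source to source, frequently being transient luciferase assays in mammalian cell lines. For each receptor–molecule pair, the label responsive (active) applies when the original authors judged the measured signal statistically different from baseline, and non-responsive (inactive) applies otherwise.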

[2] = tested on: O10H2
Summary of the method: as §1

[3] = tested on: O10H3 R54H
Summary of the method: as §1

[4] = tested on: O10H4 I50V
Summary of the method: as §1

[5] = tested on: O10H5 S268Y
Summary of the method: as §1

[6] = tested on: O10J1 M62I I103M
Summary of the method: as §1

[7] = tested on: O10J1 M62I
Summary of the method: as §1

[8] = tested on: O10J3 Q235R E319G
Summary of the method: as §1

[9] = tested on: O10P1 R195K
Summary of the method: as §1

[10] = tested on: O10Q1 E12D
Summary of the method: as §1

[11] = tested on: O10Q1 Q10R E12D
Summary of the method: as §1

[12] = tested on: O10R2 I170L
Summary of the method: as §1

[13] = tested on: O10T2 I137M
Summary of the method: as §1

[14] = tested on: O10V1 Q123R
Summary of the method: as §1

[15] = tested on: O10X1 N4T R181S
Summary of the method: as §1

[16] = tested on: O11G2 F3I I99N V116I
Summary of the method: as §1

[17] = tested on: O11H1 M240V
Summary of the method: as §1

[18] = tested on: O11H6 I107T
Summary of the method: as §1

[19] = tested on: O11HC C156Y V240M
Summary of the method: as §1

[20] = tested on: O12D2 S104F
Summary of the method: as §1

Chain of O10H2 (as listed by the source): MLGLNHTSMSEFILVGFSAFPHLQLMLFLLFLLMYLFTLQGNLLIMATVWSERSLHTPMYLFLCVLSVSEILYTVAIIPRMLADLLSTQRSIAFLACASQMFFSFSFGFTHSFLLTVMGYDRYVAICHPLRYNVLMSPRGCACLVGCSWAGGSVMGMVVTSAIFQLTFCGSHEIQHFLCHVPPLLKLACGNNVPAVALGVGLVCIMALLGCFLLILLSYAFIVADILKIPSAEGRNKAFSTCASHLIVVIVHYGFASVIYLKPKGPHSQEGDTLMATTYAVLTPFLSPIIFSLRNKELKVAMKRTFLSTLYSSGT
Chain of O10H3 R54H (as listed by the source, stated change not applied): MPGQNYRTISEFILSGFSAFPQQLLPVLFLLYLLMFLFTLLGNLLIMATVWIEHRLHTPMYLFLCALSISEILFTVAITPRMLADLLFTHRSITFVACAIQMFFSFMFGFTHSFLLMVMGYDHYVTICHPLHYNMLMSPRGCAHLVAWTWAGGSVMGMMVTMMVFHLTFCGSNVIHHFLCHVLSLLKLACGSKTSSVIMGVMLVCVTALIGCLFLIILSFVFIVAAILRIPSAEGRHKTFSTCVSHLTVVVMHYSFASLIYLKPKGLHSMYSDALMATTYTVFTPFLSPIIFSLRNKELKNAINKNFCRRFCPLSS
Chain of O10P1 R195K (as listed by the source, stated change not applied): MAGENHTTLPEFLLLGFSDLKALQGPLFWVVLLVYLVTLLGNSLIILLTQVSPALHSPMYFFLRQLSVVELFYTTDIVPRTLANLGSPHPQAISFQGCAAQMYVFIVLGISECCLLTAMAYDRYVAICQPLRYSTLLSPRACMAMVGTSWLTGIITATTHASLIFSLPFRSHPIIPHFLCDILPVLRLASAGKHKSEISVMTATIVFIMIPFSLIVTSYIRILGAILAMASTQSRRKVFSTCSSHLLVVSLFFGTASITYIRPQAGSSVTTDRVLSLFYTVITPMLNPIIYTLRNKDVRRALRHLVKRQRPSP
Chain of O10H4 I50V (as listed by the source, stated change not applied): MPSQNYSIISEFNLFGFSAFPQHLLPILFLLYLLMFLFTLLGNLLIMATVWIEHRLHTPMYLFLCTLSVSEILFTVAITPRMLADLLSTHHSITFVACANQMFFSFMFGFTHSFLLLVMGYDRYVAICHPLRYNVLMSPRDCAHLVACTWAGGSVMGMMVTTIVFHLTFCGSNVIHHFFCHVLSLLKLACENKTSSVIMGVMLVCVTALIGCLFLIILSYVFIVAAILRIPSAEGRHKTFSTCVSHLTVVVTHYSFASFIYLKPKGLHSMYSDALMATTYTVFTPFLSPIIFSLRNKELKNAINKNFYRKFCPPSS
Chain of O11H1 M240V (as listed by the source, stated change not applied): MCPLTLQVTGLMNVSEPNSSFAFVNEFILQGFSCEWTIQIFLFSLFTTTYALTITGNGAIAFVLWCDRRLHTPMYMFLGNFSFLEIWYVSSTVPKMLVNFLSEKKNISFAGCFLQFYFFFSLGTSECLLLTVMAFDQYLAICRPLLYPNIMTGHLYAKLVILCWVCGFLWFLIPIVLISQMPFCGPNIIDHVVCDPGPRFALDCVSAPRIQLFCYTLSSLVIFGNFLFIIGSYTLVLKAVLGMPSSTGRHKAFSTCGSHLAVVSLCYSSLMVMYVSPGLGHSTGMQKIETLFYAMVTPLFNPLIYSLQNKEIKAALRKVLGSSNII
Chain of O10J1 M62I (as listed by the source, stated change not applied): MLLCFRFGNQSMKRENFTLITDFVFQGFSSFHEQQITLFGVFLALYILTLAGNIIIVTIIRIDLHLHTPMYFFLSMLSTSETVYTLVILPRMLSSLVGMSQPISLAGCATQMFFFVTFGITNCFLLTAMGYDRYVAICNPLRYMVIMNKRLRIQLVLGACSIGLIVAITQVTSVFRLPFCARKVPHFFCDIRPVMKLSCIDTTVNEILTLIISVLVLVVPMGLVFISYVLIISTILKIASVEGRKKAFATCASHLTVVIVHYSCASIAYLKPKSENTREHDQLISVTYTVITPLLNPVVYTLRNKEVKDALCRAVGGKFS
Chain of O12D2 S104F (as listed by the source, stated change not applied): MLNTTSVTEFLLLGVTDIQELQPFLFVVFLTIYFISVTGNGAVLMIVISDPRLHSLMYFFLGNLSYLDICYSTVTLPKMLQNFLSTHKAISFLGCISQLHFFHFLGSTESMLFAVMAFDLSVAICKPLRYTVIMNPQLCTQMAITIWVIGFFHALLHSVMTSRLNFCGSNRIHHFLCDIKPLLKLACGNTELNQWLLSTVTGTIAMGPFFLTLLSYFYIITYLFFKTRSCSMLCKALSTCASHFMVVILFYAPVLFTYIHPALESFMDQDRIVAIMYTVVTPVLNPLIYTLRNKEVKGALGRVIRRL
Chain of O10V1 Q123R (as listed by the source, stated change not applied): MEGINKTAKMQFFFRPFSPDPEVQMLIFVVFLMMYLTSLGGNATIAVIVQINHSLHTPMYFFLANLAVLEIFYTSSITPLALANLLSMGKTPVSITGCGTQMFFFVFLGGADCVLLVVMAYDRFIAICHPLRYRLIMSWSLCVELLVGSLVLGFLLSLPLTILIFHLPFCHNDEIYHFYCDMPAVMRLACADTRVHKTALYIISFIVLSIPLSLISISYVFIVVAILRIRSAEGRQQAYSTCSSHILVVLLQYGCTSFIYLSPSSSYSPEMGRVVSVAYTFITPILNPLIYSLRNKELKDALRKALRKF
Chain of O10G7 I28V (as listed by the source, stated change not applied): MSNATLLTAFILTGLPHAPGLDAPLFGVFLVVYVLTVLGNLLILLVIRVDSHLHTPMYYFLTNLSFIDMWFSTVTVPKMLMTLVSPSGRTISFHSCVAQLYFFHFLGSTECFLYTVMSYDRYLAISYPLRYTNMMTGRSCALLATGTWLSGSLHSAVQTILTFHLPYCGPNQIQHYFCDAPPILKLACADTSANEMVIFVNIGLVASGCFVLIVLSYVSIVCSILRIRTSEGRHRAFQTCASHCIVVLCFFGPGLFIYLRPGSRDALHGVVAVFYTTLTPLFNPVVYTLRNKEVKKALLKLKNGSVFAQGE
Chain of O11H6 I107T (as listed by the source, stated change not applied): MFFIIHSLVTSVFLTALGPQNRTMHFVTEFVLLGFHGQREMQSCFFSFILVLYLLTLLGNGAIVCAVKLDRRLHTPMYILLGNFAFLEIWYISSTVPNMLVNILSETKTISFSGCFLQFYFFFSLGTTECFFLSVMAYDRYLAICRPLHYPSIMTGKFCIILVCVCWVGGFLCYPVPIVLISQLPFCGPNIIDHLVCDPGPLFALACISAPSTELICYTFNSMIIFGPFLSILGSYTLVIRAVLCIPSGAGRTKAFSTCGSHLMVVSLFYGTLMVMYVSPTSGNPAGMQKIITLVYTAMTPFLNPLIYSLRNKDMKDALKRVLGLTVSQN
Chain of O10H5 S268Y (as listed by the source, stated change not applied): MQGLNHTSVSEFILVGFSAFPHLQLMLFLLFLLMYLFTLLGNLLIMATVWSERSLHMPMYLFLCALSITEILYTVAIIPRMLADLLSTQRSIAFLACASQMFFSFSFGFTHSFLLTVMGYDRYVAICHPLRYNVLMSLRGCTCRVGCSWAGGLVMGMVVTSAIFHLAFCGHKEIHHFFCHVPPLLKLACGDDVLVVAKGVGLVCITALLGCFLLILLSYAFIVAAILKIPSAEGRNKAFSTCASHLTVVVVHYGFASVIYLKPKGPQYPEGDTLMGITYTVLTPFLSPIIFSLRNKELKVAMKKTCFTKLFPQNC
Chain of O10R2 I170L (as listed by the source, stated change not applied): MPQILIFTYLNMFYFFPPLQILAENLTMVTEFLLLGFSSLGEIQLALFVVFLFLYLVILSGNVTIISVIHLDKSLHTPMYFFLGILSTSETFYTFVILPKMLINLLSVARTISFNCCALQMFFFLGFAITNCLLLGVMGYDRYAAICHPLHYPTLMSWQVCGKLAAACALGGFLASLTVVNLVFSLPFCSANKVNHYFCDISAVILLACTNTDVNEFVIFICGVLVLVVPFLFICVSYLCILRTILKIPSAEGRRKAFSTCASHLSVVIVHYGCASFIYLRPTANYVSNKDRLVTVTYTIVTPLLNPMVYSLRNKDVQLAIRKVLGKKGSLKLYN
Chain of O10T2 I137M (as listed by the source, stated change not applied): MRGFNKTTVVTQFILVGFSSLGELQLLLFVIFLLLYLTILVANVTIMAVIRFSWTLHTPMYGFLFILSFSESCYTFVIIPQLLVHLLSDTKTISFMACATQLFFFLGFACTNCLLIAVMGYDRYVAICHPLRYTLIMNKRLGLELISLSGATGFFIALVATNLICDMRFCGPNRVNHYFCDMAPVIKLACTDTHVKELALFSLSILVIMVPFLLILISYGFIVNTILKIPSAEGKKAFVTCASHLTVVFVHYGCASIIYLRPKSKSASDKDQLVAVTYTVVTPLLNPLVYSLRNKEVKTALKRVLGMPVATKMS
Chain of O10Q1 E12D (as listed by the source, stated change not applied): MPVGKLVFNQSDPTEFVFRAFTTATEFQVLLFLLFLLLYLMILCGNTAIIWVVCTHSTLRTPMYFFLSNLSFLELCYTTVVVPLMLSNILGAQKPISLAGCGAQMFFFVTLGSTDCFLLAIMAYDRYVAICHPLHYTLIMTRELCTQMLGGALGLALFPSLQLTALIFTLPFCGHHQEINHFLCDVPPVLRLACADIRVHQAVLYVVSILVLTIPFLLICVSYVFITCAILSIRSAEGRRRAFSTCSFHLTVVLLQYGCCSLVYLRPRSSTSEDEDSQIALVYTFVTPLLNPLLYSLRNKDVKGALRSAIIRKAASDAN

Row | Structure (SMILES) | odorant receptor agonist call [1] | odorant receptor agonist call [2] | odorant receptor agonist call [3] | odorant receptor agonist call [4] | odorant receptor agonist call [5] | odorant receptor agonist call [6] | odorant receptor agonist call [7] | odorant receptor agonist call [8] | odorant receptor agonist call [9] | odorant receptor agonist call [10] | odorant receptor agonist call [11] | odorant receptor agonist call [12] | odorant receptor agonist call [13] | odorant receptor agonist call [14] | odorant receptor agonist call [15] | odorant receptor agonist call [16] | odorant receptor agonist call [17] | odorant receptor agonist call [18] | odorant receptor agonist call [19] | odorant receptor agonist call [20]
1 | C=CCOC(=O)Cc1ccccc1 | inactive | inactive | inactive | inactive | inactive | inactive | inactive | inactive | inactive | inactive | inactive | inactive | inactive | inactive | inactive | inactive | inactive | inactive | inactive | inactive
2 | O=CC=Cc1ccccc1 |  | active |  |  |  |  |  |  |  |  |  |  |  |  |  |  |  |  |  | 
